Here are results for two compounds from article PMC6044759 (ACS Omega, 2018).

Structures can show the parent of a compound that is named as a salt.

Data set [1] concerns MCF-7 cells. As to the kind of experiment: Live and dead assay by flow cytometry. It is filed as cell-based, human. To be noted: 15 nM, positive control, PI staining. The essentials:
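MCF-7 cells (0.8 × 10^6) were exposed to vehicle, 3 or 6 μM test compound, or 15 nM vinblastine (positive control) for 48 h. Cells were stained with propidium iodide and live and dead percentages were counted by flow cytometry. Values are mean ± SD of three experiments.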

For data set [2] the following is noted: cited from earlier work.

`CC[C@]1(O)C[C@@H]2CN(CCc3c([nH]c4ccccc34)[C@@](C(=O)OC)(c3cc4c(cc3OC)N(C)[C@H]3[C@@](O)(C(=O)OC)[C@H](OC(C)=O)[C@]5(CC)C=CCN6CC[C@]43[C@@H]65)C2)C1` [Vinblastine, Vinblastine sulfate]: in data set [1], the dead % was 83 ± 6% and the live % worked out at 18 ± 6%.

As to `COc1ccc(/C=C\c2cc(OC)c(OC)c(OC)c2)cc1O` [CA-4, combretastatin A-4], the Solubility in water result in data set [2] is on record as “poorly soluble in water”.
